Square brackets hold non-standard residues; d marks the D form. Peptide text beside a SMILES is read from it. Sar = CNCC(=O)O
Key:
[1] = molecular target: Angiotensin II receptor (Rattus norvegicus) (UniProt P29089+P25095+P35351); test: Intrinsic myotropic activity at angiotensin 2 receptor in Sprague-Dawley rat uterus relative to [Ile5]angiotensin 2
In short: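 Isolated uterus from diethylstilbestrol-primed female Sprague-Dawley rats (150-250 g), challenged every 12 min. Activity expressed relative to [Ile5]angiotensin II (MRC Research Standard A, 70/302). Mean ± SEM, with the number of experiments given.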

Rattus norvegicus = test: Pressor activity in anesthetized vagotomized-ganglionic blocked rat model administered as bolus injection relative to [Ile5]angiotensin 2; type: functional
In short: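 Anesthetized, vagotomized rats. Ganglion block with mecamylamine hydrochloride, 0.3 mg/100 g subcutaneous in 10% polyvinylpyrrolidone. Analogues given as bolus injections in a 2+2 assay against angiotensin II standard (MRC Research Standard A, 70/302). Mean ± SEM, with the number of experiments given.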

Angiotensin II receptor = molecular target: T1, Angiotensin II receptor (Rattus norvegicus, UniProt P29089+P25095+P35351); test: Antagonist activity at angiotensin 2 receptor in Sprague-Dawley rat uterus assessed as reduction of angiotensin 2-induced response pretreated for 2 mins followed by angiotensin 2 challenge for every 12 mins
T1 sequence (P29089 whole entry): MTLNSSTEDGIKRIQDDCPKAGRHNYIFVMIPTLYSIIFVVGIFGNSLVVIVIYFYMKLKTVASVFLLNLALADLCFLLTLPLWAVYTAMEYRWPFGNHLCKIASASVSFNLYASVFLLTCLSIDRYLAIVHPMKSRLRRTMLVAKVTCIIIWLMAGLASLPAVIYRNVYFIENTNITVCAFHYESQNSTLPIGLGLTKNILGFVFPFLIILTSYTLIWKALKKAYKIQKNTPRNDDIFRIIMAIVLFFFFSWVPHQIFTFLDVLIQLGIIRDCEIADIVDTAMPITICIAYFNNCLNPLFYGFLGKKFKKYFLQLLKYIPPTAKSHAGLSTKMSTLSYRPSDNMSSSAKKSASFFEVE
T1 sequence (P25095 whole entry): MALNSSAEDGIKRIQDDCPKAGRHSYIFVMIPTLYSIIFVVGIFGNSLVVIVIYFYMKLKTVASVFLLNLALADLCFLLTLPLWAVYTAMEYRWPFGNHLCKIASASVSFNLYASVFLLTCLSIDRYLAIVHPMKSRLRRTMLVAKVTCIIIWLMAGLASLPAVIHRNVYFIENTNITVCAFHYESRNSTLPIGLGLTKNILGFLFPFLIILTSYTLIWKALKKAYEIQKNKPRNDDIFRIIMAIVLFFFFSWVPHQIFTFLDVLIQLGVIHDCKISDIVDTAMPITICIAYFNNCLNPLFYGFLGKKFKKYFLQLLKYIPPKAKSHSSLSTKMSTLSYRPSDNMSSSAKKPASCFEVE
T1 sequence (P35351 whole entry): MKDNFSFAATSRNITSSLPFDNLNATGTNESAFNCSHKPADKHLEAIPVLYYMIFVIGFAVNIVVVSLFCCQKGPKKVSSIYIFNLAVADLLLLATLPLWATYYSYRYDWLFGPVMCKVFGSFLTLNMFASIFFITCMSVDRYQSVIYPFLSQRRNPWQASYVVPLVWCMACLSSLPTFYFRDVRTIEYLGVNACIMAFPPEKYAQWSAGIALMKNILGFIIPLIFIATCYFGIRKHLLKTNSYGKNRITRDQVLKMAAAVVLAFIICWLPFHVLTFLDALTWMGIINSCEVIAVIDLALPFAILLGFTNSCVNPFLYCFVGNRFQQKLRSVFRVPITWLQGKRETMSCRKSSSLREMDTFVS

Intrinsic activity [1] [%] | pA2 (Angiotensin II receptor) | SMILES | Activity (Rattus norvegicus) [%]
< 0.1 | 7.4 | CC[C@H](C)[C@H](NC(=O)[C@H](Cc1ccc(O)cc1)NC(=O)[C@@H](NC(=O)[C@H](CCCNC(=N)N)NC(=O)CNC)C(C)C)C(=O)N[C@@H](Cc1cnc[nH]1)C(=O)N(C)CC(=O)N[C@@H](CC(C)C)C(=O)O (H-[Sar]RVYIH[Sar]L-OH) | 0.21
0.7 | 8.4 | CCC(C)C(NC(=O)CN(C)C(=O)[C@H](Cc1cnc[nH]1)NC(=O)[C@@H](NC(=O)[C@H](Cc1ccc(O)cc1)NC(=O)[C@@H](NC(=O)[C@H](CCCNC(=N)N)NC(=O)CNC)C(C)C)[C@@H](C)CC)C(=O)O (mixture of isomers) | 12.5
< 0.1 | 7 | CC[C@H](C)[C@H](NC(=O)[C@H](Cc1ccc(O)cc1)NC(=O)[C@@H](NC(=O)[C@H](CCCNC(=N)N)NC(=O)CNC)C(C)C)C(=O)N[C@@H](Cc1cnc[nH]1)C(=O)N(C)CC(=O)N[C@@H](C)C(=O)O (H-[Sar]RVYIH[Sar]A-OH) | 0.06

Further lines, the molecule ahead of its results:

SMILES | Intrinsic activity [1] [%] | pA2 (Angiotensin II receptor) | Activity (Rattus norvegicus) [%]
CC[C@H](C)[C@H](NC(=O)[C@H](Cc1ccc(O)cc1)NC(=O)[C@@H](NC(=O)[C@H](CCCNC(=N)N)NC(=O)CNC)C(C)C)C(=O)N[C@@H](Cc1cnc[nH]1)C(=O)N(C)CC(=O)N[C@@H](Cc1ccccc1)C(=O)O (H-[Sar]RVYIH[Sar]F-OH) | 22 | – | 17
CC[C@H](C)[C@H](NC(=O)CN(C)C(=O)[C@H](Cc1cnc[nH]1)NC(=O)[C@@H](NC(=O)[C@H](Cc1ccc(O)cc1)NC(=O)[C@@H](NC(=O)[C@H](CCCNC(=N)N)NC(=O)CNC)C(C)C)[C@@H](C)CC)C(=O)O | < 0.1 | 8.1 | 0.7
CC[C@H](C)[C@H](NC(=O)[C@@H]1CCCN1C(=O)[C@H](Cc1c[nH]cn1)NC(=O)[C@@H](NC(=O)[C@H](Cc1ccc(O)cc1)NC(=O)[C@@H](NC(=O)[C@H](CCCN=C(N)N)NC(=O)CNC)C(C)C)[C@@H](C)CC)C(=O)O | < 0.1 | – | 1.1
CC[C@H](C)[C@H](NC(=O)[C@H](Cc1ccc(O)cc1)NC(=O)[C@@H](NC(=O)[C@H](CCCNC(=N)N)NC(=O)CNC)C(C)C)C(=O)N[C@@H](Cc1cnc[nH]1)C(=O)N(C)CC(=O)N[C@H](C(=O)O)[C@@H](C)OC (H-[Sar]RVYIH[Sar]T(Me)-OH) | < 0.1 | 7.4 | 0.13
CC[C@H](C)[C@H](NC(=O)[C@H](Cc1ccc(O)cc1)NC(=O)[C@@H](NC(=O)[C@H](CCCNC(=N)N)NC(=O)CNC)C(C)C)C(=O)N[C@@H](Cc1cnc[nH]1)C(=O)N(C)CC(=O)N[C@@H](CCSC)C(=O)O (H-[Sar]RVYIH[Sar]M-OH) | < 0.1 | 7.7 | 0.82

From ChEMBL document CHEMBL3244222, “Synthesis of angiotensin II antagonists containing sarcosine in position 7” (J Med Chem, 1979)
